Assay results: ChEMBL document CHEMBL2424641, “Synthesis and evaluation of novel radioligands for positron emission tomography imaging of the orexin-2 receptor” (J Med Chem, 2013)
Calls of active or inactive are those of the source. No cut-off for these calls is given here.

Experiments:
[1] = target: T1, Orexin receptor type 2 (Rattus norvegicus) (UniProt P56719); assay: Binding affinity to OX2 receptor in coronal rat hypothalamus at 2 nM by autoradiography; conditions: tested as the 11C-labelled form
T1 sequence (whole entry): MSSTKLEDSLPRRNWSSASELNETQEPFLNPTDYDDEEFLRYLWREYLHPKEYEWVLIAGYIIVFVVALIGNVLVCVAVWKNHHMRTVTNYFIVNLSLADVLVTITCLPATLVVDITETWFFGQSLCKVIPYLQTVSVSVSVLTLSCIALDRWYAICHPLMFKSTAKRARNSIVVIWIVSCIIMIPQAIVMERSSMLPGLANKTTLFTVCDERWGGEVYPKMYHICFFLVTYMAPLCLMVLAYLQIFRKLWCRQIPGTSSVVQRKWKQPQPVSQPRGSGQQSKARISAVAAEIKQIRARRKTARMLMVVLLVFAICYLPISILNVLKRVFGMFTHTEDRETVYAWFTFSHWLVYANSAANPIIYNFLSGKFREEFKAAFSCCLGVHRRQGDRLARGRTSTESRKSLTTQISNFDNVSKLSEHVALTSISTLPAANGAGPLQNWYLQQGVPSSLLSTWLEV
Summary of the method: (§1)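 Rat brain sections (20 μm) preincubated 20 min at rt in 25 mM HEPES pH 7.4 with 5 mM MgCl2 and 1 mM CaCl2, then incubated 60 min at rt with 11C radioligand; nonspecific binding with 10 μM unlabeled compound. Sections washed three times in cold water, dried, exposed to imaging plate 1 h alongside calibrated radioactive standards.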

[2] = Ratio of flux ratio in pig LLC cells expressing MDR1 to flux ratio on pig LLC-PK1 cells; type: ADME, cell-based, Sus scrofa
Summary of the method: (§2)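 LLC-PK1 and LLC-MDR1 monolayers, 5 days post-seeding, preincubated 2 h at 37 °C in HBSS/10 mM HEPES. Compound added apically or basally, 2 h at 37 °C; opposite side assayed by LC-MS. Papp = Q/t/C0/A; FR = Papp(b→a)/Papp(a→b); corrected FR = FR(LLC-MDR1)/FR(LLC-PK1).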

LLC-PK1 = assay: Flux ratio of permeability from apical to basolateral to basolateral to apical side in pig LLC-PK1 cells after 2 hrs; type: ADME, cell-based, Sus scrofa; conditions: llc-pk1, 2 h; summary of the method: as §2
[3] = target: T1, Orexin receptor type 2 (Rattus norvegicus); assay: Binding affinity to OX2 receptor in coronal rat brain neocortex layer 6 at 2.5 nM by autoradiography; type: tissue-based; conditions: tested as the 11C-labelled form; summary of the method: as §1
[4] = Octanol-phosphate buffer partition coefficient, log D of the compound at pH 7.4 by Shake flask method; type: physicochemical
Summary of the method: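 [11C]-labelled compound (about 200 000 cpm) in n-octanol and 0.1 M PBS pH 7.4, vortexed 3 min at rt and centrifuged; weighed aliquots of each phase γ-counted, with the organic layer repartitioned until stable. log D = log(cpm/g octanol ÷ cpm/g PBS); triplicate.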

[5] = Flux ratio of permeability from apical to basolateral to basolateral to apical side in pig LLC cells expressing MDR1 after 2 hrs; type: ADME, cell-based, Sus scrofa; summary of the method: as §2
Orexin receptor type 2 = target: T2, Orexin receptor type 2 (Homo sapiens, UniProt O43614); assay: Displacement of [125I]-orexin-A from human OX2 receptor expressed in CHO cells after 30 mins by liquid scintillation counting analysis; type: cell-based
T2 sequence (O43614 whole entry): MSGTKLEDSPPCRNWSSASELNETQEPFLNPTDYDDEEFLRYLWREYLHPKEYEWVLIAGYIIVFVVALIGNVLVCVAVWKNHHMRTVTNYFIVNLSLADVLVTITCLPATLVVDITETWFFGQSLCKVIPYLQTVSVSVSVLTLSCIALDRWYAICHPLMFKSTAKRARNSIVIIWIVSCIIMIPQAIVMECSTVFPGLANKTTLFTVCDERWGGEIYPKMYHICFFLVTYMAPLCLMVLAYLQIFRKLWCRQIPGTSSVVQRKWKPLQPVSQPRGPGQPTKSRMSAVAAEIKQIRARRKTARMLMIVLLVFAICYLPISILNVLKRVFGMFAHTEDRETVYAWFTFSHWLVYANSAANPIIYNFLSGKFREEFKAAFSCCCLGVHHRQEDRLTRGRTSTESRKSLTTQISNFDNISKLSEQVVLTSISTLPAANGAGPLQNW
Summary of the method: (§3)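 CHO membranes expressing human OX1R or OX2R (5 μg protein) incubated 30 min at rt with compound and [125I]-orexin A (2 nM stock) in HEPES buffer pH 7.5 with MgCl2, CaCl2, BSA. Nonspecific binding with 10 μM orexin A. Wells washed with HEPES/525 mM NaCl and DPM counted. % inhibition from test, control and nonspecific counts; mean of three wells.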

[6] = target: T3, Orexin/Hypocretin receptor type 1 (Homo sapiens, UniProt O43613); assay: Displacement of [125I]-orexin-A from human OX1 receptor expressed in CHO cells after 30 mins by liquid scintillation counting analysis; type: cell-based; summary of the method: as §3
T3 sequence (O43613 whole entry): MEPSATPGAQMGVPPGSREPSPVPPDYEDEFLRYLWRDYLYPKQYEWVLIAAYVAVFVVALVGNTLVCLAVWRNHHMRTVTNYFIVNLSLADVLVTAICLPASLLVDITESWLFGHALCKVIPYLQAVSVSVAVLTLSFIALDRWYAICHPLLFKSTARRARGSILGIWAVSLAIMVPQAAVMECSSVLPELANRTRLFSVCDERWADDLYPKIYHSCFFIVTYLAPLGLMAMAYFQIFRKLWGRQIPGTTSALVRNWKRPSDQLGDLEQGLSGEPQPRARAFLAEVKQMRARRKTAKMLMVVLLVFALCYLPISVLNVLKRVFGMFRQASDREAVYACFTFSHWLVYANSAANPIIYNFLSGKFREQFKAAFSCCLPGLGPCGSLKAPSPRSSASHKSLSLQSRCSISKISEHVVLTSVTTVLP

[7] = target: T1, Orexin receptor type 2 (Rattus norvegicus); assay: Binding affinity to OX2 receptor in coronal rat neocortex layer 6 at 2 nM by autoradiography; conditions: tested as the 11C-labelled form; summary of the method: as §1

SMILES	Activity [1]	Ratio [2]	Ratio (LLC-PK1)	Activity [3]	logD [4]	Ratio [5]	Ki (Orexin receptor type 2)	Ki [6]	Activity [7]
COc1cc(NC(=O)[C@@H]2C[C@@]2(COc2cnc(C)nc2C)c2cccc(F)c2)ncc1F	Active	2.06	1.19	Active	2.93	2.45	2 nM	3 nM	Active
COc1ccc([C@]2(COc3cnc(C)nc3C)C[C@H]2C(=O)Nc2ccc(F)cn2)cc1F		1.55	0.8		3.32	1.24	7 nM	30 nM	
COCc1nc(C)ncc1OC[C@@]1(c2ccccc2)C[C@H]1C(=O)Nc1ccc(F)cn1		2.03	0.97			1.97	1 nM	9 nM	
Cc1ncc(OC[C@@]2(c3cccc(F)c3)C[C@H]2C(=O)Nc2ccc(F)c(O[11CH3])n2)c(C)n1					3.6				
COc1nc(NC(=O)[C@@H]2C[C@@]2(COc2cnc(C)nc2C)c2cccc(F)c2)ccc1F		1.21	0.81		3.6	0.98	2 nM	12 nM	
